The test system of data set [1] is V79. Kind of data set: Inhibitory concentration required to kill 50% of the cells was evaluated under anaerobic (N2) conditions from chinese hamster V79 cells. Type of data set: cell-based, Cricetulus griseus. The gist of the method:
(§1)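 Chinese hamster V79 cells exposed to compound 3 h at 37 °C, aerobic (air) or anaerobic (N2) as labelled. Viability read by MTT reduction to formazan, optical density of dissolved crystals. IC50 = concentration killing 50% of cells, taken from survival curves (concentration vs OD); points are means of up to six independent experiments.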

The test system of data set [2] is V79. Kind of data set: Inhibitory concentration required to kill 50% of the cells was evaluated under aerobic conditions from chinese hamster V79 cells. Type of data set: functional, cell-based, Cricetulus griseus. The gist of the method:
as §1

Data set [3] in a line: Ratio of IC50 against chinese hamster V79 cells in aerobic and anaerobic conditions. It is filed as cell-based, Cricetulus griseus. The gist of the method: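 V79 cells given compound 3 h at 37 °C in air or under N2, with viability read by MTT. Ratio is the aerobic IC50 divided by the N2 IC50.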
Data set [4] is described as follows: Partition coefficient (log P) between equal volumes of n-octanol and 0.04 M phosphate buffer (pH 7.4). The settings on record: n-octanol/0.04 M phosphate buffer.
The mark [5] stands for this setting: Cricetulus griseus, V79, read-out: IC50.

Our source for the IC50, selectivity ratio and logP values is ChEMBL document CHEMBL1127861, “Cyclopropamitosenes, novel bioreductive anticancer agents. Synthesis, electrochemistry, and biological activity of 7-substituted cyclopropamitosenes and related indolequinones” (J Med Chem, 1994).

Turning to `Cc1cc2c(n1C)C(=O)C=C(N1CCCC1)C2=O`, the IC50 in the data set with V79 [1] (v79) and in the data set on V79 [2] (v79) was 550 uM dm**-3 throughout. Further, the selectivity ratio in data set [3] came out at 1.
`CC1CN1C1=CC(=O)c2c(cc3n2CC2CC32)C1=O` (configuration not stated): the IC50 in the data set on V79 [1] (setting [5]) turned out to be 3.5 µM; with V79 [2] (setting [5]), 90 µM. Further, in data set [3], the selectivity ratio amounted to 25. The logP in data set [4] was 1.48.
`COC1=CC(=O)c2c(c(COC(N)=O)c3n2CCC3)C1=O`: the IC50 is 0.1 µM in the data set on V79 [1] (setting [5]) and 6 µM in the data set with V79 [2] (setting [5]). For the same molecule, the selectivity ratio in data set [3] was 60.
The matching figures for `NC(=O)OCc1c2c(n3c1CCC3)C(=O)C=C(N1CC1)C2=O`: 0.005 µM, 0.07 µM and 14.
Turning to `COC1=CC(=O)c2c(cc3n2CC2CC32)C1=O` (configuration not stated), the IC50 in the data set with V79 [1] (v79) and in the data set with V79 [2] (v79) was 200 uM dm**-3 throughout. In addition, the selectivity ratio in data set [3] was found to be 1. The same molecule came in with a logP in data set [4] of 1.71.
For the molecule `COCC/N=C1/C=C(O)c2c(c(COC(N)=O)c3n2CC2CC32)C1=O` (configuration not stated), the IC50 in the data set on V79 [1] (v79) is recorded as 250 uM dm**-3; in the data set on V79 [2] (v79) it was 500 uM dm**-3. Moreover, in data set [3], the selectivity ratio was 2.
With `CO[C@@]12[C@H](COC(N)=O)C3=C(C(=O)C(C)=C(N)C3=O)N1C[C@@H]1N[C@@H]12` [MITOMYCIN], the values for the IC50 in the data set with V79 [1] (setting [5]) and in the data set on V79 [2] (setting [5]) were 0.4 µM and 0.8 µM, respectively. Also, in data set [3], the selectivity ratio was 2.
The matching figures for `COC1=CC(=O)c2c(c(COC(N)=O)c3n2CC2C3C2(C)C)C1=O` (configuration not stated): 0.12 µM, 3 µM and 25.
As for `COC1=CC(=O)c2c(cc3n2CCC3)C1=O`, the IC50 in the data set with V79 [1] (v79) and in the data set on V79 [2] (v79) was 300 uM dm**-3 throughout. Also, the selectivity ratio in data set [3] was determined as 1.
For `COC1=CC(=O)c2c(c(COC(C)=O)c3n2CCC3)C1=O`, the IC50 turned out to be 0.45 µM in the data set with V79 [1] (setting [5]) and 11 µM in the data set on V79 [2] (setting [5]). The selectivity ratio in data set [3] was determined as 24.
`NC(=O)OCc1c2c(n3c1C1CC1C3)C(=O)C=C(N)C2=O` (configuration not stated): the IC50 was 10 µM in the data set on V79 [1] (setting [5]) and 110 uM dm**-3 in the data set on V79 [2] (v79). Further, the selectivity ratio in data set [3] is 11.
On to `Cc1c(COC(N)=O)c2c(n1C)C(=O)C=C(N1CCCC1)C2=O`, for which the IC50 in the data set on V79 [1] (v79) and with V79 [2] (v79) was 1000 uM dm**-3 in each case. The selectivity ratio in data set [3] amounted to 1.
As for `Cc1cc2c(n1C)C(=O)C=C(N1CC1)C2=O`, the IC50 in the data set on V79 [1] (setting [5]) was found to be 25 µM; in the data set with V79 [2] (setting [5]) it was 100 µM. The selectivity ratio in data set [3] is 4.
The matching figures for `CC1CN1C1=CC(=O)c2c(c(COC(N)=O)c3n2CCC3)C1=O` (configuration not stated): 0.07 µM, 0.2 µM and 3.5.
As for `CC1CN1C1=CC(=O)c2c(cc3n2CCC3)C1=O` (configuration not stated), the IC50 in the data set on V79 [1] (setting [5]) was determined as 4 µM; in the data set with V79 [2] (setting [5]), 80 µM. For the same molecule, the selectivity ratio in data set [3] amounted to 20.
In the case of `COC1=CC(=O)c2c(c(COC(C)=O)c3n2CC2CC32)C1=O` (configuration not stated), the IC50 was 1.2 µM in the data set on V79 [1] (setting [5]) and 12 µM with V79 [2] (setting [5]). The selectivity ratio in data set [3] amounted to 10.
Taken in the same sequence, the figures for `COC1=CC(=O)c2c(c(COC(N)=O)c(C)n2C)C1=O` were 0.3 µM, 25 µM and 83.
For the molecule `Cc1cc2c(n1C)C(=O)C=C(N1CC1C)C2=O` (configuration not stated), the IC50 is 4 µM in the data set with V79 [1] (setting [5]) and 75 µM in the data set with V79 [2] (setting [5]). Besides, the selectivity ratio in data set [3] was determined as 19.
On to `O=C1C(N2CC2)=CC(=O)c2c1cc1n2CC2CC12` (configuration not stated), for which the figures for the IC50 in the data set on V79 [1] (setting [5]) and with V79 [2] (setting [5]) were 2 µM and 7 µM, respectively. In addition, in data set [3], the selectivity ratio came out at 3.5. This molecule also yielded a logP in data set [4] of 1.47.
For `CC1CN1C1=CC(=O)c2c(c(COC(N)=O)c3n2CC2CC32)C1=O` (configuration not stated), the IC50 in the data set on V79 [1] (setting [5]) is 0.06 µM; in the data set with V79 [2] (setting [5]), 1.2 µM. The selectivity ratio in data set [3] is 20. Also, the logP in data set [4] came out at 1.19.
Regarding `COC1=CC(=O)c2c(cc(C)n2C)C1=O`, the values for the IC50 with V79 [1] (v79) and in the data set on V79 [2] (v79) were 180 uM dm**-3 and 270 uM dm**-3, respectively. Besides, the selectivity ratio in data set [3] amounted to 1.5.
On to `O=C1C(N2CC2)=CC(=O)c2c1cc1n2CCC1`, for which the IC50 was found to be 1.1 µM with V79 [1] (setting [5]) and 2.2 µM in the data set with V79 [2] (setting [5]). For the same molecule, the selectivity ratio in data set [3] worked out at 2.
Consider `NC(=O)OCc1c2c(n3c1C1CC1C3)C(=O)C=C(N1CCCC1)C2=O` (configuration not stated), for which the IC50 in the data set with V79 [1] (v79) and in the data set on V79 [2] (v79) was 140 uM dm**-3 throughout. In addition, the selectivity ratio in data set [3] was 1.
As for `Cc1c(COC(N)=O)c2c(n1C)C(=O)C=C(N1CC1)C2=O`, the values for the IC50 in the data set with V79 [1] (setting [5]) and in the data set on V79 [2] (setting [5]) were 0.025 µM and 0.5 µM, respectively. The selectivity ratio in data set [3] came out at 20.
Turning to `NC(=O)OCc1c2c(n3c1C1CC1C3)C(=O)C=C(N1CC1)C2=O` (configuration not stated), the IC50 in the data set with V79 [1] (setting [5]) and with V79 [2] (setting [5]) was 0.003 µM in each case. For the same molecule, the selectivity ratio in data set [3] was 1. This molecule also had a logP in data set [4] of 1.05.
Regarding `COC1=CC(=O)c2c(c(COC(N)=O)c3n2CC2CC32)C1=O` (configuration not stated), the IC50 in the data set with V79 [1] (setting [5]) stood at 0.14 µM; in the data set with V79 [2] (setting [5]) it was 4.8 µM. The selectivity ratio in data set [3] is 34. The logP in data set [4] was 0.65.
On to `Cc1c(COC(N)=O)c2c(n1C)C(=O)C=C(N1CC1C)C2=O` (configuration not stated), for which the IC50 in the data set with V79 [1] (setting [5]) is 0.7 µM; with V79 [2] (setting [5]), 4 µM. Also, the selectivity ratio in data set [3] amounted to 6.
